These results are taken from ChEMBL document CHEMBL3817796, “Discovery of Novel 15-Lipoxygenase Activators To Shift the Human Arachidonic Acid Metabolic Network toward Inflammation Resolution” (J Med Chem, 2016).

Active and inactive are the calls of the source. The calls are words filed in the database; no cut-off is given here.

In assay [1] the target is T1, Polyunsaturated fatty acid lipoxygenase ALOX15 (Homo sapiens) (UniProt P16050).
T1 sequence (whole entry): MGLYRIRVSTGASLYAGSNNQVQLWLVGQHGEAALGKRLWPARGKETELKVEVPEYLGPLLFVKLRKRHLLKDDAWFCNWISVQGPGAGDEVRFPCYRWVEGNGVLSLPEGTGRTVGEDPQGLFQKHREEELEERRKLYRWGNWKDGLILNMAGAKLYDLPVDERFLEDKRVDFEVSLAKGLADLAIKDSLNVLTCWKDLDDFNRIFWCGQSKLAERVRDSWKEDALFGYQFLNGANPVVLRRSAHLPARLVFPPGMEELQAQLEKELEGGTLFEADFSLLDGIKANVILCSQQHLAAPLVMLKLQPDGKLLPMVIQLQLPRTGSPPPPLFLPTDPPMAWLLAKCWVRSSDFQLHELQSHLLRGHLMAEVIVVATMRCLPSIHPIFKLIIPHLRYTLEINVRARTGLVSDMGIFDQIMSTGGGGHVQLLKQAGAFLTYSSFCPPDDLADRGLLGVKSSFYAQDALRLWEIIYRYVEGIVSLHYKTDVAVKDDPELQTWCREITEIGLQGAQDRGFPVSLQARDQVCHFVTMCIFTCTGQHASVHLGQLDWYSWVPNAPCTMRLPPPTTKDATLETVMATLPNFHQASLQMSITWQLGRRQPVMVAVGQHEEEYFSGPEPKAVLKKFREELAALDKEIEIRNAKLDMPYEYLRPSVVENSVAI
As to the kind of experiment: Activation of 15-LOX in human PMN assessed as 15-HETE production at 6.2 to 40 uM pre-incubated for 15 mins before A23187, Ca2+ and Mg2+ stimulation for 1 hr by LC-MS method. Summed up: (§1)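 PMNs preincubated 15 min at 37 °C with compound or vehicle, then stimulated 1 h at 37 °C with 10 μM A23187 plus 2 mM Ca2+ and 2 mM Mg2+. Reactions stopped with cold methanol. Eicosanoids quantified by LC-MS.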

Assay [2] addresses Prostaglandin G/H synthase 1 (Homo sapiens) (UniProt P23219). As to the kind of experiment: Activation of COX1 (unknown origin) assessed as PGG2 to PGH2 conversion by measuring N,N,N',N'-tetramethyl-p-phenylenediamine oxidation at 100 uM by spectrophotometry.
Assay [3] has the same target. As to the kind of experiment: Inhibition of COX1 (unknown origin) assessed as reduction in PGG2 to PGH2 conversion by measuring N,N,N',N'-tetramethyl-p-phenylenediamine oxidation at 100 uM by spectrophotometry.
In assay [4] the target is T1, Polyunsaturated fatty acid lipoxygenase ALOX15 (Homo sapiens). As to the kind of experiment: Activation of 15-LOX in human whole blood assessed as increase in 15-HETE production at 100 uM pre-incubated for 20 mins before stimulation with LPS and A23187 for 120 mins by LC-MS/MS method. It is filed as tissue-based. Summed up:
(§2)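 Human blood preincubated 20 min at 37 °C with DMSO vehicle or compound in DMSO. LPS added at 100 μg/mL for 24 h at 37 °C, then A23187 at 20 μg/mL final. Samples frozen in liquid nitrogen at time points, lysed by freeze–thaw, with PGB2 internal standard. Analysed by C18 LC-MRM MS, negative ion. Change = control-normalized concentration minus 1, ×100%; 120 min value from AUC.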

Assay [5] concerns the target T2, Prostaglandin G/H synthase 2 (Homo sapiens) (UniProt P35354).
T2 sequence (whole entry): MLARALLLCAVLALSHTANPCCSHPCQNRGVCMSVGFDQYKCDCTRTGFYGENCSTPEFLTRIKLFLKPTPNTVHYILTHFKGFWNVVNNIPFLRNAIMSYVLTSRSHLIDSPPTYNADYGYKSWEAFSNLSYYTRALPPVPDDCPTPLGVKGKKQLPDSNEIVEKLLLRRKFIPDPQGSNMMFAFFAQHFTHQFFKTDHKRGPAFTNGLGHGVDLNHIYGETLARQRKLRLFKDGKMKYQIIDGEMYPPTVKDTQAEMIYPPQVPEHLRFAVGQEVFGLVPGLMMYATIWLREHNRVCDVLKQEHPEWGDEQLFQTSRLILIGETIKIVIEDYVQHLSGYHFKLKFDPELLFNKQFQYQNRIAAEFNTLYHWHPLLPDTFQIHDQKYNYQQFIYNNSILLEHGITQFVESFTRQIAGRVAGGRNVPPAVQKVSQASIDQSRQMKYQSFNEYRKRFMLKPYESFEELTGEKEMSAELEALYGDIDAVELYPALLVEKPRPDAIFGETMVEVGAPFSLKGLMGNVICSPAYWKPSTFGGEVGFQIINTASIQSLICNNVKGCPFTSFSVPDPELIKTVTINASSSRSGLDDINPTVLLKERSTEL
As to the kind of experiment: Activation of COX2 (unknown origin) assessed as PGG2 to PGH2 conversion by measuring N,N,N',N'-tetramethyl-p-phenylenediamine oxidation at 100 uM by spectrophotometry.

The target in assay [6] is T1, Polyunsaturated fatty acid lipoxygenase ALOX15 (Homo sapiens). As to the kind of experiment: Activation of 15-LOX in human PMN assessed as 12-HETE production at 6.2 to 40 uM pre-incubated for 15 mins before A23187, Ca2+ and Mg2+ stimulation for 1 hr by LC-MS method. Summed up: as §1
Assay [7] has as its target T3, Leukotriene A-4 hydrolase (Homo sapiens) (UniProt P09960).
T3 sequence (whole entry): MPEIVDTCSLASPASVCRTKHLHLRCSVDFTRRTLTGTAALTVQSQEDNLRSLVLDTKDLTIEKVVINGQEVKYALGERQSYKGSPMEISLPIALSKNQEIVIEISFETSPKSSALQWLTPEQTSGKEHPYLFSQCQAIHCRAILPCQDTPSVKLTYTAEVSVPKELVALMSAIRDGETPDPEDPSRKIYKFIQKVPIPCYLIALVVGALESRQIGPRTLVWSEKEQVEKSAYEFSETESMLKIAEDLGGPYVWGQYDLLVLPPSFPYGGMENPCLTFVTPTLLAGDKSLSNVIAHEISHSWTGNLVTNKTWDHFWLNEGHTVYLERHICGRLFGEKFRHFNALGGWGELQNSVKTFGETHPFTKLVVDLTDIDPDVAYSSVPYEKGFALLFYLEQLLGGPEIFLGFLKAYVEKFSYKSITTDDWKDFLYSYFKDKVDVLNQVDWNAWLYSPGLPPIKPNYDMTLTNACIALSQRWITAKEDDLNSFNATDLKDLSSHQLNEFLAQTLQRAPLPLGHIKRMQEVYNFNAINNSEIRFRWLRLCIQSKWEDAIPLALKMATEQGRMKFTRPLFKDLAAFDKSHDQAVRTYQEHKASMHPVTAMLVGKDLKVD
Briefly: Inhibition of LTA4H hydrolase activity (unknown origin) assessed as reduction in LTB4 formation at 100 uM by enzyme linked immunosorbent assay. Summed up: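 LTA4H hydrolase activity read as LTB4 formation by ELISA. Compound handled as in the 15-LOX assay.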

The test system of assay [8] is Blood. As to the kind of experiment: Reduction in TXB2 in production in human whole blood at 100 uM pre-incubated for 20 mins before stimulation with LPS and A23187 for 120 mins by LC-MS/MS method. Format: functional. On the set-up: scale not given: the % may be the effect or the level left. In a few lines:
as §2

For assay [9], the target named is T1, Polyunsaturated fatty acid lipoxygenase ALOX15 (Homo sapiens). Briefly: Activation of 15-LOX in human whole blood assessed as 15-HETE production at 100 uM pre-incubated for 20 mins before stimulation with LPS and A23187 for 120 mins in presence of 2 uM 5-LOX inhibitor Zileuton by LC-MS/MS method. Format: tissue-based. In a few lines:
as §2

What is called inhibition is the relative decrease from the control value, in per cent.

Prostaglandin G/H synthase 1 (Homo sapiens), sequence (P23219 whole entry): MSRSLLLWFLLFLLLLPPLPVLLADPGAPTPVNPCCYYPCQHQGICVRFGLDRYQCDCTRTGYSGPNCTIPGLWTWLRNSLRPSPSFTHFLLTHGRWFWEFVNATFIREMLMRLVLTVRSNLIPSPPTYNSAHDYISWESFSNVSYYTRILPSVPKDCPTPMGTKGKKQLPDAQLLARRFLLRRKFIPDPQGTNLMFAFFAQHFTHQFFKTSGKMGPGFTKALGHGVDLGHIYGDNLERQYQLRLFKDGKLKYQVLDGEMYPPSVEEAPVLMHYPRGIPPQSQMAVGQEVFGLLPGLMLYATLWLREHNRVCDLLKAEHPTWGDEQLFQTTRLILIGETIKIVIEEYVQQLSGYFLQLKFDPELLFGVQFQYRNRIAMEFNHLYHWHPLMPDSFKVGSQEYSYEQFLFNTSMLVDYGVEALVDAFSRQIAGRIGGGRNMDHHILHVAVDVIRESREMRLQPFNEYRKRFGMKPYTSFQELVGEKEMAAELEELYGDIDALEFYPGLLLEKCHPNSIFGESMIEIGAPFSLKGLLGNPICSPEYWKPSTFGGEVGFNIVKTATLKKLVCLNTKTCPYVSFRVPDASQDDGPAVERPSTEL

As for `CN1CCN(CC(=O)N2N=C3/C(=C/c4ccccc4)CCCC3C2c2ccccc2)CC1` (centres undefined), the outcome in assay [1] and in assay [6] was Active. The Activity in [2] is under 5%; in assay [4] it was 33%; in assay [5], under 5%; in assay [8], 27%; in [9], 36%. Besides, the inhibition in assay [3] and in assay [7] was under 5% in each case.
